In ChEMBL document CHEMBL4715928, “Discovery of Dipeptides as Potent Botulinum Neurotoxin A Light-Chain Inhibitors” (ACS Med Chem Lett, 2021):

System: Clostridium botulinum
Assay: Zinc chelating activity mediated inhibition of Clostridium botulinum BoNT/A LC activity at 15 uM using SNAPtide as substrate measured for 10 mins by FRET assay relative to control
Procedure, shortened: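 Recombinant BoNT/A light chain at 20 nM, 8 μM SNAPtide FRET substrate, each dipeptide tested at 15 μM. Reactions were run in triplicate, and percent inhibition is the mean of the three.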

| SMILES | inhibition |
| --- | --- |
| CC[C@H](C)[C@H](NC(=O)[C@H](Cc1ccccc1)NS(=O)(=O)c1ccc(-c2ccccc2)cc1)C(=O)NO | 77% |
| CC[C@H](C)[C@@H](NC(=O)[C@@H](Cc1ccccc1)NS(=O)(=O)c1ccc(-c2ccc(Cl)cc2)cc1)C(=O)NO | 63% |
| CC[C@H](C)[C@H](NC(=O)[C@@H](NS(=O)(=O)c1ccc(-c2ccc(Cl)cc2)cc1)[C@@H](C)CC)C(=O)NO | 85% |
| CC[C@H](C)[C@H](NC(=O)[C@H](Cc1ccccc1)NS(=O)(=O)c1ccc(C2CCCCC2)cc1)C(=O)NO | 57% |
| CC[C@H](C)[C@H](NC(=O)[C@H](Cc1ccccc1)NS(=O)(=O)c1ccc(Cl)cc1)C(=O)NO | 77% |
| CCOc1ccc(S(=O)(=O)N[C@@H](Cc2ccccc2)C(=O)N[C@H](C(=O)NO)[C@@H](C)CC)cc1OCC | 22% |
| CC[C@H](C)[C@H](NS(=O)(=O)c1ccc(-c2ccc(Cl)cc2)cc1)C(=O)N[C@@H](C(=O)NO)[C@@H](C)CC | 57% |
| CC[C@H](C)[C@H](NC(=O)[C@H](NS(=O)(=O)c1ccc(-c2ccc(Cl)cc2)cc1)[C@@H](C)CC)C(=O)NO | 69% |
| CC[C@H](C)[C@H](NC(=O)[C@H](CC(C)C)NS(=O)(=O)c1ccc(-c2ccc(Cl)cc2)cc1)C(=O)NO | 100% |
| CC[C@H](C)[C@H](NC(=O)[C@H](C)NS(=O)(=O)c1ccc(-c2ccc(Cl)cc2)cc1)C(=O)NO | 31% |
| CC[C@H](C)[C@H](NC(=O)[C@H](Cc1ccccc1)NS(=O)(=O)c1ccccc1)C(=O)NO | 52% |
| CC[C@H](C)[C@H](NC(=O)[C@@H](Cc1ccccc1)NS(=O)(=O)c1ccc(-c2ccc(Cl)cc2)cc1)C(=O)NO | 41% |
| CC[C@H](C)[C@H](NC(=O)[C@H](Cc1ccccc1)NS(=O)(=O)c1cccc(Cl)c1)C(=O)NO | 79% |
| CC[C@H](C)[C@@H](NS(=O)(=O)c1ccc(-c2ccc(Cl)cc2)cc1)C(=O)N[C@@H](Cc1ccccc1)C(=O)NO | 62% |
| CC[C@H](C)[C@H](NS(=O)(=O)c1ccc(-c2ccc(Cl)cc2)cc1)C(=O)N[C@@H](C)C(=O)NO | 55% |
| CC[C@H](C)[C@H](NC(=O)[C@H](Cc1ccccc1)NS(=O)(=O)c1ccc(Br)cc1)C(=O)NO | 87% |
| CC[C@H](C)[C@H](NC(=O)C(C)(C)NS(=O)(=O)c1ccc(-c2ccc(Cl)cc2)cc1)C(=O)NO | 84% |
| CC[C@H](C)[C@H](NS(=O)(=O)c1ccc(-c2ccc(Cl)cc2)cc1)C(=O)N[C@@H](Cc1ccccc1)C(=O)NO | 44% |
| CC[C@H](C)[C@H](NS(=O)(=O)c1ccc(-c2ccc(Cl)cc2)cc1)C(=O)NC(C)(C)C(=O)NO | 11% |
| CC[C@H](C)[C@H](NC(=O)[C@H](Cc1ccccc1)NS(=O)(=O)c1c(Cl)cccc1Cl)C(=O)NO | 83% |
| CC[C@H](C)[C@H](NC(=O)[C@H](Cc1ccccc1)NS(=O)(=O)c1cccc(C(C)(C)C)c1)C(=O)NO | 93% |
| CC[C@H](C)[C@H](NC(=O)[C@H](Cc1ccccc1)NS(=O)(=O)c1ccc(-c2ccc(Cl)cc2)cc1)C(=O)NO | 100% |
| CC[C@H](C)[C@H](NS(=O)(=O)c1ccc(-c2ccc(Cl)cc2)cc1)C(=O)NCCC(=O)NO | 62% |
| CC[C@H](C)[C@H](NS(=O)(=O)c1ccc(-c2ccc(Cl)cc2)cc1)C(=O)NCC(=O)NO | 18% |
| CC[C@H](C)[C@H](NC(=O)[C@H](Cc1ccccc1)NS(=O)(=O)c1cc(Cl)cc(Cl)c1)C(=O)NO | 100% |
| CC[C@H](C)[C@@H](NC(=O)[C@H](NS(=O)(=O)c1ccc(-c2ccc(Cl)cc2)cc1)[C@@H](C)CC)C(=O)NO | 48% |

System: not listed separately
Assay: Zinc chelating activity mediated inhibition of Clostridium botulinum BoNT/A LC activity using SNAPtide as substrate measured for 10 mins by FRET assay
Procedure, shortened: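 BoNT/A light chain at 20 nM was incubated with 8 μM SNAPtide substrate across a range of dipeptide concentrations. IC50 values were derived from the concentration series.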

| SMILES | IC50 |
| --- | --- |
| CCC[C@H](NC(=O)[C@@H](NS(=O)(=O)c1cc(Cl)cc(Cl)c1)[C@@H](C)CC)C(=O)NO | 89 nM |
| CC(C)[C@H](NC(=O)[C@H](Cc1ccccc1)NS(=O)(=O)c1cc(Cl)cc(Cl)c1)C(=O)NO | 21 nM |
| CCC[C@H](NC(=O)[C@@H](NS(=O)(=O)c1ccc(-c2ccc(Cl)cc2)cc1)[C@@H](C)CC)C(=O)NO | 1000 nM |
| CC[C@H](C)[C@H](NC(=O)[C@@H](NS(=O)(=O)c1ccc(-c2ccc(Cl)cc2)cc1)C(C)C)C(=O)NO | 2900 nM |
| CCC[C@H](NC(=O)[C@H](Cc1ccccc1)NS(=O)(=O)c1cc(Cl)cc(Cl)c1)C(=O)NO | 43 nM |
| CC[C@H](C)[C@H](NC(=O)[C@H](Cc1ccccc1)NS(=O)(=O)c1ccc(-c2ccc(Cl)cc2)cc1)C(=O)NO | 2400 nM |
| CC[C@H](C)[C@H](NS(=O)(=O)c1cc(Cl)cc(Cl)c1)C(=O)N[C@@H](CC(C)C)C(=O)NO | 150 nM |
| CC[C@H](C)[C@H](NC(=O)[C@H](Cc1ccccc1)NS(=O)(=O)c1cc(Cl)cc(Cl)c1)C(=O)NO | 150 nM |
| CC[C@H](C)[C@H](NC(=O)[C@@H](NS(=O)(=O)c1cc(Cl)cc(Cl)c1)C(C)C)C(=O)NO | 69 nM |
